Active and inactive are the calls of the source. The rule behind the calls is not given here.
What was measured:
[1] = system: NCI-H1299; assay: Antiproliferative activity against human NCI-H1299 cells after 72 hrs by cell titer glo assay; assay type: functional, cell-based; conditions: NCI-H1299, 72 h
[2] = biological target: T1, Wee1-like protein kinase (Homo sapiens, UniProt P30291); assay: Inhibition of WEE1 in human NCI-H1299 cells assessed as reduction in Cdc2 phosphorylation at Tyr15 residue measured after 6 hrs by ELISA; assay type: cell-based
T1 sequence (P30291 whole entry, the tested form may be a part): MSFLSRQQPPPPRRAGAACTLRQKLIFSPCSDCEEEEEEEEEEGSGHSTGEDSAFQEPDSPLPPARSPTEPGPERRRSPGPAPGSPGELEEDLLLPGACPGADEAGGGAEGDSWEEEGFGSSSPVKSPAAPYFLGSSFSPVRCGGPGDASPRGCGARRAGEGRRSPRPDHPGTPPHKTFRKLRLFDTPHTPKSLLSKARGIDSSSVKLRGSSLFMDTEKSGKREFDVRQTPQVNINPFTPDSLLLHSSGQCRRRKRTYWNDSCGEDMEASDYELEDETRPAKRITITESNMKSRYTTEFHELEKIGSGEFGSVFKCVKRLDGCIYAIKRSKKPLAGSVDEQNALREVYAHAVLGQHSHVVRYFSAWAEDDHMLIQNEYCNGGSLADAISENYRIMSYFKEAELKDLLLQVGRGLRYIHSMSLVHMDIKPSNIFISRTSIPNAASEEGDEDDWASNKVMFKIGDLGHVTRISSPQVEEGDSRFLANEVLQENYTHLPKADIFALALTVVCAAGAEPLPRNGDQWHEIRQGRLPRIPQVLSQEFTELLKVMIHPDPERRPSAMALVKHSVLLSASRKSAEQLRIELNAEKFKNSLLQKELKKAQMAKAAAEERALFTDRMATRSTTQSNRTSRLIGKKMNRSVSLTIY

[3] = biological target: T1, Wee1-like protein kinase; assay: Binding affinity to wild type N-terminal GST-tagged human WEE1 catalytic domain (215 to 646 residues) expressed in baculovirus expression system measured after 1 hr by TR-FRET assay
[4] = Clearance in mouse microsomes; assay type: ADME, Microsome
[5] = Clearance in iv dosed mouse; assay type: ADME, organism-based; conditions: in vivo
[6] = AUC in po dosed mouse; assay type: ADME, organism-based; conditions: in vivo
[7] = Oral bioavailability in mouse; assay type: ADME, organism-based; conditions: in vivo
[8] = system: MX1; assay: (§1) Potentiation of irinotecan-induced antitumor activity against BRCA1/p53 deficient human MX1 cells xenografted in SCID mouse assessed as tumor growth inhibition at 25 mg/kg/day, po administered every other 2 days for 4 times 24 days post-tumor innoculation and measured twice weekly for 43 days in presence relative to irinotecan; assay type: functional; conditions: read-out: TGI
Procedure, shortened: (§2)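 MX-1 brei (homogenized tumour cell suspension) was injected subcutaneously into the flank of SCID mice. Treatment started at tumour volume ~350 mm³, with dosing beginning on day 24. Arms were vehicle, irinotecan 10 mg/kg/day Q4Dx4, or irinotecan 10 mg/kg/day Q4Dx4 plus test agent 25 mg/kg/day QD, 2 days on/2 days off, for 4 cycles. Tumour volumes were measured twice weekly.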

[9] = system: MX1; assay: as §1, with “delay” for “inhibition”, “times starting” for “times”, “weekly” for “weekly for 43 days in presence”; assay type: functional; procedure, shortened: as §2
[10] = system: MX1; assay: as §1, with “times starting from” for “times”, “weekly” for “weekly for 43 days in presence”, “to control” for “to irinotecan”; assay type: functional; conditions: read-out: TGI; procedure, shortened: as §2
[11] = Half life in iv dosed mouse; assay type: ADME, organism-based; conditions: in vivo
[12] = system: MX1; assay: Antitumor activity against BRCA1/p53 deficient human MX1 cells xenografted in SCID mouse assessed as tumor growth inhibition at 25 mg/kg/day, po administered every other 2 days for 4 times starting 24 days post-tumor innoculation and measured twice weekly; assay type: functional, organism-based

SMILES	EC50 [1] [nM]	EC50 [2] [nM]	Ki [3] [nM]	CLint scaled [4] [mL/min/kg]	further results
CCn1cc(-c2c(Cl)cccc2Cl)c(=O)c2cnc(Nc3ccc4c(c3)CN(C)CC43CC3)nc21	210	19			
CN(C)CCn1cc(-c2c(Cl)cccc2Cl)c(=O)c2cnc(Nc3ccc(N4CCN(C)CC4)cc3)nc21	7650	2850	24.4	1970	
C=Cc1cn(-c2c(Cl)cccc2Cl)c(=O)c2cnc(Nc3ccc4c(c3)CN(C)CC43CC3)nc12	80	21	0.3	463	
CN1Cc2cc(Nc3ncc4c(=O)n(-c5c(Cl)cccc5Cl)cc(C(F)F)c4n3)ccc2C2(CC2)C1	140	18	0.6	753	
CN1CCN(c2ccc(Nc3ncc4c(=O)c(-c5c(Cl)cccc5Cl)cn(CC(C)(C)O)c4n3)cc2)CC1	> 10000	4020	0.2	482	
CN1Cc2cc(Nc3ncc4c(=O)c(-c5c(Cl)cccc5Cl)c[nH]c4n3)ccc2C2(CC2)C1	330	29	0.6	532	
CN1CCN(c2ccc(Nc3ncc4c(=O)c(-c5c(Cl)cccc5Cl)cn(-c5ccccc5)c4n3)cc2)CC1	500	246	0.2		
CN1Cc2cc(Nc3ncc4c(=O)c(-c5c(Cl)cccc5Cl)cn(C)c4n3)ccc2C2(CC2)C1	100	11	0.3	413	clearance [5]: 25 mL/min/kg; AUC [6]: 6.2 µM·h; bioavailability [7]: 44%; inhibition in vivo at 25 mg/kg/day [8]: 57%; Activity [9]: 48%; inhibition in vivo at 25 mg/kg/day [10]: 88%; half-life [11]: 2.7 h; TGI [12]: Active
Cc1cn(-c2c(Cl)cccc2Cl)c(=O)c2cnc(Nc3ccc4c(c3)CN(C)CC43CC3)nc12	130	28	0.5	727	
CN1Cc2cc(Nc3ncc4c(=O)n(-c5c(F)cccc5Cl)c5nccn5c4n3)ccc2C(C)(C)C1			1.1	635	
CN1CCN(c2ccc(Nc3ncc4c(=O)c(-c5c(Cl)cccc5Cl)cn(C5COC5)c4n3)cc2)CC1	1720	324		582	
CN1CCN(c2ccc(Nc3ncc4c(=O)c(-c5c(Cl)cccc5Cl)cn(C5CC5)c4n3)cc2)CC1	460	22	1	582	
CN1Cc2cc(Nc3ncc4c(=O)n(-c5c(Cl)cccc5Cl)cc(CO)c4n3)ccc2C2(CC2)C1	60	25		320	
CN1CCN(c2ccc(Nc3ncc4c(=O)c(-c5c(Cl)cccc5Cl)cn(C)c4n3)cc2)CC1	520	79		270	
CN1Cc2cc(Nc3ncc4c(=O)c(-c5c(Cl)cccc5Cl)cn(C5CC5)c4n3)ccc2C2(CC2)C1	390	31		458	
